Screening data (PubChem)
In the library only some 2.9% were active in any assay of this set; here they are far more common.
EBNA-1 inh: blocks EBNA-1 binding to DNA; EBNA-1 DNA binding, fluorescence polarization; inhibition, % at 14.8 µM; 300,000 compounds, 0.34% hits; in the data active means inhibition above about 28%
UBC13 polyUb: blocks human UBC13 polyubiquitin chain formation | P61088 | TR-FRET | inhibition, % at 20 µM | 330,000 compounds, 0.47% hits; in the data active means inhibition above about 45%, passing the limit was not always enough
Apaf1 inhib: human Apaf-1 inhibition. reconstituted apoptosome caspase-3 activity, DEVD-Rh110 fluorescence. inhibition, % at 20 µM. 330,000 compounds, 0.71% hits; active means inhibition of at least 40% at 20 µM;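 further: plate controls were DMSO wells for no effect and DEVD-CHO caspase inhibitor wells for full effect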
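detection = Rh110 fluorescence intensity | test system = biochemical Apaf-1 apoptosome reconstitution | also added = cytochrome c and DEVD-Rh110 substrate | schedule = 30 min plus 50 min, RT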
PfG6PD inh: PfG6PD (Plasmodium falciparum) enzyme inhibition. inhibition, % at 20 µM. PfGluPho enzyme, NADPH resazurin-diaphorase fluorescence. 350,000 compounds, 0.78% hits;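 active means inhibition reaching at least a set limit at 20 µM in the primary screen, cut at about 59% in these data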;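 further: 0% = DMSO wells with substrate and 100% = DMSO wells lacking glucose-6-phosphate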
PfM18AAP inh: PfM18AAP enzyme inhibition; recombinant PfM18AAP, H-Glu-NHMec fluorogenic cleavage; inhibition, % at 7.35 µM; AID 1822; 290,000 compounds, 1.2% hits;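 active means inhibition above the campaign mean inhibition over all tested compounds plus 3 SD, cut at about 28% in these data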;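 further: 0% = plate median of test compound wells and 100% = 2 mM ZnCl2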
ZTA DNA inh: blocks Epstein-Barr virus ZTA, an EBNA-1 counter-screen. P03206. ZTA-DNA binding, fluorescence polarization. inhibition, % at 11 µM. 320,000 compounds, 0.15% hits. AID 2234; in the data active means inhibition above about 33%
Apaf-1 inh conf: confirmation of Apaf-1 inhibitors; shares compounds with Apaf1 inhib; reconstituted apoptosome, caspase-3 DEVD-Rh110 fluorescence; inhibition, % at 20 µM; 1,800 compounds, 25% hits; AID 504614;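 active means mean inhibition of at least 40% at 20 µM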;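 further: plate controls were DMSO wells for no effect and DEVD-CHO caspase inhibitor control wells for full effect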
Rh110 interf inh: interferes with Rh110 fluorescence, flagging false Apaf-1 inhibitors; shares compounds with Apaf1 inhib; Rh110 fluorescence interference, quenched caspase reaction; activation (fluorescence interference), % at 20 µM; 1,800 tested, under 10 active;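 active means signal rise of 40% or more at 20 µM, treated as a fluorescence artifact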
Fluor interf inh: shows fluorescence interference in the Apaf-1 inhibitor assay format; shares compounds with Apaf1 inhib; fluorescence interference counterscreen, Apaf-1 assay format; IC50, µM; 460 tested, under 10 active; AID 588538; call rule not given here
Active calls of the source: *; x = no result given; + = active, no number.

SMILES | EBNA-1 inh | UBC13 polyUb | Apaf1 inhib | PfG6PD inh | PfM18AAP inh | ZTA DNA inh | Apaf-1 inh conf | Rh110 interf inh | others
COCCn1c(SCC(=O)Nc2cc(C(C)(C)C)nn2-c2ccccc2)nc2ccccc2c1=O | 4.7 | 23.4 | 7.2 | -0.3 | -2.8 | 10.3 | x | x
O=C1CCC/C=C\C[C@@H](CC(=O)N(CCO)Cc2ccccc2)C(=O)N[C@H](c2ccccc2)CO1 | x | 14.7 | -2.6 | 4.4 | x | x | x | x
CCn1c(SCC(=O)N/N=C/C=C\c2ccco2)nc2ccccc21 | 1.6 | 1.0 | 46.9* | 48.3 | 11.8 | -18.5 | 15.7 | -5.7
COCCNC(=O)CN(c1cccc(OC)c1)S(=O)(=O)c1ccc(C)cc1 | 3.9 | 7.2 | 57.1* | -8.8 | 3.9 | 11.3 | 15.7 | 0.4
COc1cccc(NC(=O)CCCOc2cc(=O)n(C)c3ccccc23)c1 | -13.7 | -1.4 | 1.9 | 13.5 | -16.3 | -4.4 | x | x
O=C(NCc1ccco1)Nc1ccc2nsnc2c1 | 0.0 | 9.4 | 59.0* | -18.6 | 18.9 | -5.0 | 4.4 | 3.7
CCOC(=O)c1c(C)oc2c1c(C=NCCC(=O)O)c(O)c1ccccc12 | 6.3 | -92.3 | 81.0* | 12.2 | 12.4 | -3.8 | 59.3* | 1.8 | Fluor interf inh=>100
CCNS(=O)(=O)c1ccc2c3c(cccc13)C(=O)N2 | -1.9 | -0.2 | -3.3 | 7.0 | 6.0 | -2.0 | x | x
Cc1cccc(NC2=C(NCCO)C(=O)c3ccccc3C2=O)c1 | -8.3 | -123.4 | 56.3* | 11.7 | 5.9 | -4.6 | 35.0 | 8.5
COc1ccc(C(=O)COC(=O)CCCN=C2NS(=O)(=O)c3ccccc32)c(OC)c1 | -25.1 | -2.2 | 50.7* | -8.6 | x | -8.1 | 9.4 | 0.7
CCN(CC)c1ccc(N=Cc2ccc([N+](=O)[O-])o2)cc1 | + | -128.9 | 55.6* | 69.3* | 16.5 | + | 27.5 | 9.6
O=C(OCC(=O)N1CCN(S(=O)(=O)c2ccc(Cl)cc2)CC1)c1ccc([N+](=O)[O-])o1 | -9.5 | -9.2 | 69.1* | 34.0 | -6.0 | 0.2 | 14.2 | 2.9
CCCCN1C(=N)N([C@@H](C)CN2CCC[C@H]2CN2C(N)=NC[C@H]2CC(C)C)C[C@H]1Cc1ccccc1 | x | 27.2 | 17.7 | 2.2 | x | x | x | x
CCNc1ccc(C(=O)Nc2ccc3nc(C)sc3c2)cc1[N+](=O)[O-] | 0.4 | -32.7 | 4.4 | 9.9 | -0.4 | -2.8 | x | x
Cc1cccc(NC(=O)C2C3CCCCC32)c1 (stereo unspecified) | x | -4.9 | -0.7 | 5.7 | -15.3 | x | x | x
O=[N+]([O-])c1cccc(C=NNC(=S)NC23CC4CC(CC(C4)C2)C3)c1 | x | x | x | 1.6 | x | x | x | x
O=C1c2ccccc2-c2nnc(-c3ccc(O)cc3)cc21 | 6.1 | -47.3 | 90.7* | 7.5 | 2.2 | -9.4 | 11.1 | 0.5
Nc1nnc2c(n1)CCCC2 | -1.6 | -21.5 | 82.8* | 0.1 | 13.2 | -1.2 | 72.0* | -26.7 | Fluor interf inh=>100
CC1(OC(=O)CCc2ccccc2)C(=O)C=C2C=C(c3ccc(C#N)cc3)N(CC3CC3)C=C2C1=O (stereo unspecified) | 3.6 | -50.0 | 20.1 | 39.8 | x | 9.9 | x | x
CCCCCCCCn1c2c(c(=N)c3ccccc31)CCC2 | x | 29.3 | 33.6 | -1.6 | -5.1 | x | x | x
O=C(c1ccc([N+](=O)[O-])o1)N(Cc1nnc(-c2ccccc2Cl)o1)C1CC1 | x | 34.9 | 51.0* | 2.8 | x | 9.1 | 41.3* | 5.3 | Fluor interf inh=>100
CN(C)CCN(C(=O)c1cccc2ccccc12)c1nc2cc3c(cc2s1)OCO3 | 9.6 | 1.6 | 51.8* | 20.1 | -10.3 | -0.1 | 24.9 | 6.3
C[C@H]1CN([C@@H](C)CO)C(=O)CCCn2cc(nn2)CO[C@@H]1CN(C)C(=O)Nc1cccc(Oc2ccccn2)c1 | x | x | x | 2.9 | x | x | x | x
Cc1nnc(N=c2ssnc2Cl)o1 | x | -21.9 | 50.0* | 115.7* | x | 2.2 | 56.6* | 4.8 | Fluor interf inh=>100
O=C(Nc1ccc2nsnc2c1)N1CCCCC1 | -11.5 | -1.4 | 72.7* | -0.6 | 6.7 | -16.9 | 3.3 | -3.4
